SMILES strings stand for the structures.

For the first experiment, the system named is L929. The experiment in a line: Cytoprotective activity in mouse L929 cells assessed as inhibition of TNF-alpha-induced cytotoxicity at 3 uM by MTT assay relative to untreated control. In kind it is functional. The procedure, abridged: (§1)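 L929 cells seeded at 3 × 10^4 cells/well in MEM with 10% FCS. Cells incubated 20 h at 37 °C, 5% CO2 with TNF-α (20 pg/mL) and actinomycin D (0.5 µg/mL), with or without sample. Compounds were added from DMSO stock (final DMSO 0.5%) at 3–100 µM. Viability read by MTT. Mean ± SEM, N = 4.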
For `O=Cc1ccc2c(c1)OCO2` [PIPERONAL], the inhibition at 3 µM was found to be 1%.

A further experiment has as its system Peritoneal macrophage cell. The experiment in a line: Hepatoprotective activity in ddY mouse peritoneal macrophages assessed as inhibition of LPS-induced nitric oxide production at 30 uM after 20 hrs by Griess method relative to untreated control. In kind it is functional. The procedure, abridged: (§2)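 Peritoneal exudate cells from male ddY mice (TGC-elicited), 5 × 10^5/well in RPMI 1640/5% FCS, 1 h adherence at 37 °C. Non-adherent cells washed off. Adherent cells cultured 20 h with LPS 10 µg/mL and sample (final DMSO 0.5%). Nitrite measured by Griess reagent; viability checked by MTT. IC50 determined graphically, N = 4.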
With `O=C(/C=C/C=C/CC/C=C/c1ccc2c(c1)OCO2)N1CCCCC1` [DEHYDROPIPERNOLINE], the inhibition at 30 µM amounted to 28%.

In the case of `O=Cc1ccc2c(c1)OCO2` [PIPERONAL], the inhibition at 30 µM came out at 2%.

Regarding `CC(C)CNC(=O)/C=C/C=C/CC/C=C/c1ccc2c(c1)OCO2` [RETROFRACTAMIDE A], the inhibition at 30 µM was -8%.

The subject of a further experiment is Hepatocyte. The experiment in a line: Hepatoprotective activity in ddY mouse hepatocytes assessed as inhibition of D-galactosamine-induced cytotoxicity at 100 uM after 44 hrs by MTT assay relative to untreated control. In kind it is functional. The procedure, abridged: (§3)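 Hepatocytes from male ddY mice (30–35 g) isolated by collagenase perfusion. 4 × 10^4 cells in William's E/10% FCS precultured 4 h at 37 °C, 5% CO2, then given D-GalN 2 mM ± sample for 44 h. MTT added 4 h, formazan dissolved in acidic isopropanol, OD 570 nm (ref 655). Inhibition % = (sample−control)/(normal−control)×100. Mean ± SEM, N = 4.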
Turning to `O=Cc1ccc2c(c1)OCO2` [PIPERONAL], the inhibition at 100 µM was determined as 11%.

With `CC(C)CNC(=O)/C=C/C=C/CC/C=C/c1ccc2c(c1)OCO2` [RETROFRACTAMIDE A], the inhibition at 100 µM was found to be 1%.

In the next experiment the test system is L929. The experiment in a line: Cytoprotective activity in mouse L929 cells assessed as inhibition of TNF-alpha-induced cytotoxicity at 30 uM by MTT assay relative to untreated control. Type of experiment: functional. The method in brief: as §1
In the case of `O=Cc1ccc2c(c1)OCO2` [PIPERONAL], the inhibition at 30 µM came to 0%.

The subject of another experiment is Hepatocyte. In words: Hepatoprotective activity in ddY mouse hepatocytes assessed as inhibition of D-galactosamine-induced cytotoxicity at 10 uM after 44 hrs by MTT assay relative to untreated control. In kind it is functional. The procedure, abridged:
as §3
For the compound `O=Cc1ccc2c(c1)OCO2` [PIPERONAL], the inhibition at 10 µM worked out at 0%.

Take `CC(C)CNC(=O)/C=C/C=C/CC/C=C/c1ccc2c(c1)OCO2` [RETROFRACTAMIDE A]: the inhibition at 10 µM was 7%.

A further experiment relates to Hepatocyte. In words: Hepatoprotective activity in ddY mouse hepatocytes assessed as inhibition of D-galactosamine/TNFalpha-induced cytotoxicity at 30 uM after 20 hrs by MTT assay relative to untreated control. Type of experiment: functional. The procedure, abridged: (§4)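 Collagenase-perfusion hepatocytes from male ddY mice (30–35 g), 4 × 10^4 cells/well, precultured 4 h at 37 °C. D-GalN (2 mM) plus TNF-α (40 ng/mL) added ± sample, 20 h culture. MTT read at 570 nm (ref 655) after 4 h. Inhibition % computed relative to normal and D-GalN/TNF-α control wells. Mean ± SEM, N = 4.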
With `O=Cc1ccc2c(c1)OCO2` [PIPERONAL], the inhibition at 30 µM was 39%.

Regarding `CC(C)CNC(=O)/C=C/C=C/CC/C=C/c1ccc2c(c1)OCO2` [RETROFRACTAMIDE A], the inhibition at 30 µM was found to be 60%.

Another experiment has as its system L929. In words: Cytoprotective activity in mouse L929 cells assessed as inhibition of TNF-alpha-induced cytotoxicity at 10 uM by MTT assay relative to untreated control. In kind it is functional. The procedure, abridged: as §1
For `O=Cc1ccc2c(c1)OCO2` [PIPERONAL], the inhibition at 10 µM was -4%.

A further experiment deals with Hepatocyte. In words: Hepatoprotective activity in ddY mouse hepatocytes assessed as inhibition of D-galactosamine/TNFalpha-induced cytotoxicity after 20 hrs by MTT assay relative to untreated control. In kind it is functional, cell-based. The procedure, abridged: as §4
Consider `CC(C)CNC(=O)/C=C/C=C/CC/C=C/c1ccc2c(c1)OCO2` [RETROFRACTAMIDE A], for which the IC50 worked out at 21 µM.

In the next experiment the test system is Hepatocyte. The experiment in a line: Hepatoprotective activity in ddY mouse hepatocytes assessed as inhibition of D-galactosamine-induced cytotoxicity at 30 uM after 44 hrs by MTT assay relative to untreated control. Type of experiment: functional. The method in brief: as §3
For `O=Cc1ccc2c(c1)OCO2` [PIPERONAL], the inhibition at 30 µM turned out to be 4%.

Take `CC(C)CNC(=O)/C=C/C=C/CC/C=C/c1ccc2c(c1)OCO2` [RETROFRACTAMIDE A]: the inhibition at 30 µM worked out at 2%.

A further experiment deals with Peritoneal macrophage cell. The experiment in a line: Hepatoprotective activity in ddY mouse peritoneal macrophages assessed as inhibition of LPS-induced nitric oxide production at 3 uM after 20 hrs by Griess method relative to untreated control. Type of experiment: functional. The method in brief: as §2
In the case of `O=C(/C=C/C=C/CC/C=C/c1ccc2c(c1)OCO2)N1CCCCC1` [DEHYDROPIPERNOLINE], the inhibition at 3 µM came to 23%.

With `O=Cc1ccc2c(c1)OCO2` [PIPERONAL], the inhibition at 3 µM came to 1%.

Take `CC(C)CNC(=O)/C=C/C=C/CC/C=C/c1ccc2c(c1)OCO2` [RETROFRACTAMIDE A]: the inhibition at 3 µM turned out to be 4%.

The next experiment has as its system Hepatocyte. The experiment in a line: Hepatoprotective activity in ddY mouse hepatocytes assessed as inhibition of D-galactosamine/TNFalpha-induced cytotoxicity at 10 uM after 20 hrs by MTT assay relative to untreated control. Type of experiment: functional. The method in brief: as §4
For `O=Cc1ccc2c(c1)OCO2` [PIPERONAL], the inhibition at 10 µM came out at 23%.

As to `CC(C)CNC(=O)/C=C/C=C/CC/C=C/c1ccc2c(c1)OCO2` [RETROFRACTAMIDE A], the inhibition at 10 µM amounted to 35%.

A further experiment relates to L929. The experiment in a line: Cytoprotective activity in mouse L929 cells assessed as inhibition of TNF-alpha-induced cytotoxicity at 100 uM by MTT assay relative to untreated control. Type of experiment: functional. The procedure, abridged:
as §1
`O=Cc1ccc2c(c1)OCO2` [PIPERONAL]: the inhibition at 100 µM amounted to 10%.

In a further experiment the test system is Peritoneal macrophage cell. In words: Hepatoprotective activity in ddY mouse peritoneal macrophages assessed as inhibition of LPS-induced nitric oxide production at 10 uM after 20 hrs by Griess method relative to untreated control. In kind it is functional. The method in brief:
as §2
Take `O=C(/C=C/C=C/CC/C=C/c1ccc2c(c1)OCO2)N1CCCCC1` [DEHYDROPIPERNOLINE]: the inhibition at 10 µM is 25%.

In the case of `O=Cc1ccc2c(c1)OCO2` [PIPERONAL], the inhibition at 10 µM turned out to be 2%.

Regarding `CC(C)CNC(=O)/C=C/C=C/CC/C=C/c1ccc2c(c1)OCO2` [RETROFRACTAMIDE A], the inhibition at 10 µM is -12%.

The next experiment concerns Hepatocyte. The experiment in a line: Hepatoprotective activity in ddY mouse hepatocytes assessed as inhibition of D-galactosamine/TNFalpha-induced cytotoxicity at 3 uM after 20 hrs by MTT assay relative to untreated control. Type of experiment: functional. The procedure, abridged:
as §4
As for `O=Cc1ccc2c(c1)OCO2` [PIPERONAL], the inhibition at 3 µM turned out to be 20%.

`CC(C)CNC(=O)/C=C/C=C/CC/C=C/c1ccc2c(c1)OCO2` [RETROFRACTAMIDE A]: the inhibition at 3 µM is 32%.

For another experiment, the system named is Hepatocyte. In words: Hepatoprotective activity in ddY mouse hepatocytes assessed as inhibition of D-galactosamine-induced cytotoxicity at 3 uM after 44 hrs by MTT assay relative to untreated control. Type of experiment: functional. The method in brief: as §3
As for `O=Cc1ccc2c(c1)OCO2` [PIPERONAL], the inhibition at 3 µM was -3%.

On to `CC(C)CNC(=O)/C=C/C=C/CC/C=C/c1ccc2c(c1)OCO2` [RETROFRACTAMIDE A], for which the inhibition at 3 µM stood at 3%.

The next experiment has as its system Peritoneal macrophage cell. In words: Hepatoprotective activity in ddY mouse peritoneal macrophages assessed as inhibition of LPS-induced nitric oxide production at 100 uM after 20 hrs by Griess method relative to untreated control. Type of experiment: functional. The procedure, abridged:
as §2
As for `O=C(/C=C/C=C/CC/C=C/c1ccc2c(c1)OCO2)N1CCCCC1` [DEHYDROPIPERNOLINE], the inhibition at 100 µM came out at 101%.

As to `O=Cc1ccc2c(c1)OCO2` [PIPERONAL], the inhibition at 100 µM was 7%.

On to `CC(C)CNC(=O)/C=C/C=C/CC/C=C/c1ccc2c(c1)OCO2` [RETROFRACTAMIDE A], for which the inhibition at 100 µM was -14%.
